# From ChEMBL document CHEMBL5376013, “Design, synthesis and biological evaluation of novel morpholinopyrimidine-5-carbonitrile derivatives as dual PI3K/mTOR inhibitors” (RSC Med Chem, 2024)
# Columns and labels:
# Assay type in all cases: functional
# Details in all cases: read-out: GI
# MDA-MB-468 = experiment: Antitumor activity against human MDA-MB-468 cells assessed as growth inhibition at 10 uM relative to control
# Method in brief: (§1)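 After drug addition, plates were incubated 48 h at 37 °C under 5% CO2. Adherent cells were fixed with cold TCA (10% final, 60 min, 4 °C) and suspension cells with 16% final TCA. Staining used 0.4% SRB in 1% acetic acid, solubilized in 10 mM trizma, read at A515. Percent growth was calculated from time-zero, control and treated absorbances.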
# SK-MEL-2 = experiment: Antitumor activity against human SK-MEL-2 cells assessed as growth inhibition at 10 uM relative to control; method in brief: as §1
# M14 = experiment: Antitumor activity against human M14 cells assessed as growth inhibition at 10 uM relative to control; method in brief: as §1
# HOP-62 = experiment: Antitumor activity against human HOP-62 cells assessed as growth inhibition at 10 uM relative to control; method in brief: as §1
# COLO 205 = experiment: Antitumor activity against human COLO 205 cells assessed as growth inhibition at 10 uM relative to control; method in brief: as §1
# BT-549 = experiment: Antitumor activity against human BT-549 cells assessed as growth inhibition at 10 uM relative to control; method in brief: as §1
# UACC-257 = experiment: Antitumor activity against human UACC-257 cells assessed as growth inhibition at 10 uM relative to control
# Method in brief: (§2)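 Drug exposure 48 h at 37 °C, 5% CO2. Adherent cells fixed with cold TCA (10% final), suspension cells with TCA (16% final). Stained with 0.4% SRB in 1% acetic acid, dissolved in 10 mM Tris, A515. Growth relative to time-zero and untreated control.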
# OVCAR-4 = experiment: Antitumor activity against human OVCAR-4 cells assessed as growth inhibition at 10 uM relative to control; method in brief: as §1
# HL-60 = experiment: Antitumor activity against human HL-60 cells assessed as growth inhibition at 10 uM relative to control; method in brief: as §1
# NCI-H522 = experiment: Antitumor activity against human NCI-H522 cells assessed as growth inhibition at 10 uM relative to control; method in brief: as §1
# EKVX = experiment: Antitumor activity against human EKVX cells assessed as growth inhibition at 10 uM relative to control; method in brief: as §1
# SF-539 = experiment: Antitumor activity against human SF-539 cells assessed as growth inhibition at 10 uM relative to control; method in brief: as §1
# UACC-62 = experiment: Antitumor activity against human UACC-62 cells assessed as growth inhibition at 10 uM relative to control; method in brief: as §2
# SN12C = experiment: Antitumor activity against human SN12C cells assessed as growth inhibition at 10 uM relative to control; method in brief: as §2
# SF-268 = experiment: Antitumor activity against human SF-268 cells assessed as growth inhibition at 10 uM relative to control; method in brief: as §1
# HCT-116 = experiment: Antitumor activity against human HCT-116 cells assessed as growth inhibition at 10 uM relative to control; method in brief: as §1
# OVCAR-3 = experiment: Antitumor activity against human OVCAR-3 cells assessed as growth inhibition at 10 uM relative to control; method in brief: as §1
# T47D = experiment: Antitumor activity against human T47D cells assessed as growth inhibition at 10 uM relative to control; method in brief: as §2
# MOLT-4 = experiment: Antitumor activity against human MOLT-4 cells assessed as growth inhibition at 10 uM relative to control; method in brief: as §1
# 786-0 = experiment: Antitumor activity against human 786-0 cells assessed as growth inhibition at 10 uM relative to control; method in brief: as §1
# UO-31 = experiment: Antitumor activity against human UO-31 cells assessed as growth inhibition at 10 uM relative to control; method in brief: as §2
# MDA-MB-231 = experiment: Antitumor activity against human MDA-MB-231 cells assessed as growth inhibition at 10 uM relative to control; method in brief: as §1
# SK-MEL-5 = experiment: Antitumor activity against human SK-MEL-5 cells assessed as growth inhibition at 10 uM relative to control; method in brief: as §2
# RXF 393 = experiment: Antitumor activity against human RXF 393 cells assessed as growth inhibition at 10 uM relative to control; method in brief: as §1
# SW-620 = experiment: Antitumor activity against human SW-620 cells assessed as growth inhibition at 10 uM relative to control; method in brief: as §2
# NCI-H460 = experiment: Antitumor activity against human NCI-H460 cells assessed as growth inhibition at 10 uM relative to control; method in brief: as §1
# NCI-H322M = experiment: Antitumor activity against human NCI-H322M cells assessed as growth inhibition at 10 uM relative to control; method in brief: as §1
# IGROV-1 = experiment: Antitumor activity against human IGROV-1 cells assessed as growth inhibition at 10 uM relative to control; method in brief: as §1
# PC-3 = experiment: Antitumor activity against human PC-3 cells assessed as growth inhibition at 10 uM relative to control; method in brief: as §1
# ACHN = experiment: Antitumor activity against human ACHN cells assessed as growth inhibition at 10 uM relative to control; method in brief: as §1
# OVCAR-8 = experiment: Antitumor activity against human OVCAR-8 cells assessed as growth inhibition at 10 uM relative to control; method in brief: as §1
# NCI-H226 = experiment: Antitumor activity against human NCI-H226 cells assessed as growth inhibition at 10 uM relative to control; method in brief: as §1
# U-251 = experiment: Antitumor activity against human U-251 cells assessed as growth inhibition at 10 uM relative to control; method in brief: as §2
# SNB-75 = experiment: Antitumor activity against human SNB-75 cells assessed as growth inhibition at 10 uM relative to control; method in brief: as §2
# HT-29 = experiment: Antitumor activity against human HT-29 cells assessed as growth inhibition at 10 uM relative to control; method in brief: as §1
# A498 = experiment: Antitumor activity against human A498 cells assessed as growth inhibition at 10 uM relative to control; method in brief: as §1
# SF-295 = experiment: Antitumor activity against human SF-295 cells assessed as growth inhibition at 10 uM relative to control; method in brief: as §1
# DU-145 = experiment: Antitumor activity against human DU-145 cells assessed as growth inhibition at 10 uM relative to control; method in brief: as §1
# CAKI-1 = experiment: Antitumor activity against human CAKI-1 cells assessed as growth inhibition at 10 uM relative to control; method in brief: as §1
# HOP-92 = experiment: Antitumor activity against human HOP-92 cells assessed as growth inhibition at 10 uM relative to control; method in brief: as §1
# LOX IMVI = experiment: Antitumor activity against human LOX IMVI cells assessed as growth inhibition at 10 uM relative to control; method in brief: as §1
# KM12 = experiment: Antitumor activity against human KM12 cells assessed as growth inhibition at 10 uM relative to control; method in brief: as §1
# MDA-MB-435 = experiment: Antitumor activity against human MDA-MB-435 cells assessed as growth inhibition at 10 uM relative to control; method in brief: as §1
# SK-MEL-28 = experiment: Antitumor activity against human SK-MEL-28 cells assessed as growth inhibition at 10 uM relative to control; method in brief: as §2
# HCT-15 = experiment: Antitumor activity against human HCT-15 cells assessed as growth inhibition at 10 uM relative to control; method in brief: as §1
# SK-OV-3 = experiment: Antitumor activity against human SK-OV-3 cells assessed as growth inhibition at 10 uM relative to control; method in brief: as §2
smiles,measurement,setting,value
CSc1nc(O)c(C#N)c(-c2ccc(Cl)cc2)n1,inhibition of growth at 10 µM,MDA-MB-468,< 1%
same,inhibition of growth at 10 µM,SK-MEL-2,< 1%
same,inhibition of growth at 10 µM,M14,< 1%
same,inhibition of growth at 10 µM,HOP-62,< 1%
same,inhibition of growth at 10 µM,COLO 205,< 1%
same,inhibition of growth at 10 µM,BT-549,< 1%
same,inhibition of growth at 10 µM,UACC-257,< 1%
same,inhibition of growth at 10 µM,OVCAR-4,< 1%
same,inhibition of growth at 10 µM,HL-60,< 1%
same,inhibition of growth at 10 µM,NCI-H522,< 1%
same,inhibition of growth at 10 µM,EKVX,< 1%
same,inhibition of growth at 10 µM,SF-539,< 1%
same,inhibition of growth at 10 µM,UACC-62,< 1%
same,inhibition of growth at 10 µM,SN12C,< 1%
same,inhibition of growth at 10 µM,SF-268,< 1%
same,inhibition of growth at 10 µM,HCT-116,< 1%
same,inhibition of growth at 10 µM,OVCAR-3,< 1%
same,inhibition of growth at 10 µM,T47D,< 1%
same,inhibition of growth at 10 µM,MOLT-4,< 1%
same,inhibition of growth at 10 µM,786-0,< 1%
same,inhibition of growth at 10 µM,UO-31,< 1%
same,inhibition of growth at 10 µM,MDA-MB-231,< 1%
same,inhibition of growth at 10 µM,SK-MEL-5,< 1%
same,inhibition of growth at 10 µM,RXF 393,< 1%
same,inhibition of growth at 10 µM,SW-620,< 1%
same,inhibition of growth at 10 µM,NCI-H460,< 1%
same,inhibition of growth at 10 µM,NCI-H322M,< 1%
same,inhibition of growth at 10 µM,IGROV-1,< 1%
same,inhibition of growth at 10 µM,PC-3,< 1%
same,inhibition of growth at 10 µM,ACHN,< 1%
same,inhibition of growth at 10 µM,OVCAR-8,< 1%
same,inhibition of growth at 10 µM,NCI-H226,< 1%
same,inhibition of growth at 10 µM,U-251,< 1%
same,inhibition of growth at 10 µM,SNB-75,11.3%
same,inhibition of growth at 10 µM,HT-29,< 1%
same,inhibition of growth at 10 µM,A498,< 1%
same,inhibition of growth at 10 µM,SF-295,< 1%
same,inhibition of growth at 10 µM,DU-145,< 1%
same,inhibition of growth at 10 µM,CAKI-1,< 1%
same,inhibition of growth at 10 µM,HOP-92,24.7%
same,inhibition of growth at 10 µM,LOX IMVI,< 1%
same,inhibition of growth at 10 µM,KM12,< 1%
same,inhibition of growth at 10 µM,MDA-MB-435,< 1%
same,inhibition of growth at 10 µM,SK-MEL-28,< 1%
same,inhibition of growth at 10 µM,HCT-15,< 1%
same,inhibition of growth at 10 µM,SK-OV-3,< 1%
CC1=NN(c2nc(-c3ccc(Cl)cc3)c(C#N)c(N3CCOCC3)n2)C(=O)C1,inhibition of growth at 10 µM,MDA-MB-468,< 1%
same,inhibition of growth at 10 µM,SK-MEL-2,12.9%
same,inhibition of growth at 10 µM,M14,10%
same,inhibition of growth at 10 µM,HOP-62,12.6%
same,inhibition of growth at 10 µM,COLO 205,< 1%
same,inhibition of growth at 10 µM,BT-549,33.9%
same,inhibition of growth at 10 µM,UACC-257,< 1%
same,inhibition of growth at 10 µM,OVCAR-4,48.5%
same,inhibition of growth at 10 µM,HL-60,18.2%
same,inhibition of growth at 10 µM,NCI-H522,21.1%
same,inhibition of growth at 10 µM,EKVX,11.2%
same,inhibition of growth at 10 µM,SF-539,< 1%
same,inhibition of growth at 10 µM,UACC-62,21%
same,inhibition of growth at 10 µM,SN12C,112%
same,inhibition of growth at 10 µM,SF-268,< 1%
same,inhibition of growth at 10 µM,HCT-116,< 1%
same,inhibition of growth at 10 µM,OVCAR-3,49.8%
same,inhibition of growth at 10 µM,T47D,< 1%
same,inhibition of growth at 10 µM,MOLT-4,< 1%
same,inhibition of growth at 10 µM,786-0,13.4%
same,inhibition of growth at 10 µM,UO-31,28.1%
same,inhibition of growth at 10 µM,MDA-MB-231,< 1%
same,inhibition of growth at 10 µM,SK-MEL-5,< 1%
same,inhibition of growth at 10 µM,RXF 393,56.6%
same,inhibition of growth at 10 µM,SW-620,14.8%
same,inhibition of growth at 10 µM,NCI-H460,< 1%
same,inhibition of growth at 10 µM,NCI-H322M,< 1%
same,inhibition of growth at 10 µM,IGROV-1,19%
same,inhibition of growth at 10 µM,PC-3,< 1%
same,inhibition of growth at 10 µM,ACHN,26.4%
same,inhibition of growth at 10 µM,OVCAR-8,< 1%
same,inhibition of growth at 10 µM,NCI-H226,10.2%
same,inhibition of growth at 10 µM,U-251,< 1%
same,inhibition of growth at 10 µM,SNB-75,43.5%
same,inhibition of growth at 10 µM,HT-29,< 1%
same,inhibition of growth at 10 µM,A498,42%
same,inhibition of growth at 10 µM,SF-295,< 1%
same,inhibition of growth at 10 µM,DU-145,< 1%
same,inhibition of growth at 10 µM,CAKI-1,29.9%
same,inhibition of growth at 10 µM,HOP-92,93.7%
same,inhibition of growth at 10 µM,LOX IMVI,24.5%
same,inhibition of growth at 10 µM,KM12,< 1%
same,inhibition of growth at 10 µM,MDA-MB-435,12.2%
same,inhibition of growth at 10 µM,SK-MEL-28,12.9%
same,inhibition of growth at 10 µM,HCT-15,10.3%
same,inhibition of growth at 10 µM,SK-OV-3,13.4%
